Among the data in ChEMBL document CHEMBL1122708, “Preparation and antibacterial activities of new 1,2,3-diazaborine derivatives and analogues” (1984) are MIC and ED50 values, retold here.

One assay deals with Klebsiella aerogenes. The experiment in a line: Minimum inhibitory concentration of compound against Enterobacter aerogenes delta 220. Type of assay: functional.
The test system of a further assay is Klebsiella pneumoniae. The assay can be described thus: Minimum inhibitory concentration of compound against Klebsiella pneumoniae delta 217. In kind it is functional.
For assay [1], the system named is Escherichia coli. The experiment in a line: Antibacterial activity againist Escherichia coli 120 infected NMRI mice after peroral administration. Type of assay: functional. The settings on record: po. The procedure, abridged:
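ED50 in NMRI mice infected intraperitoneally with E. coli 120; compound given orally immediately and 5 h after infection.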

The test system of assay [2] is Neisseria gonorrhoeae. The assay can be described thus: Minimum inhibitory concentration of compound against Neisseria gonorrhoeae AS 7720. In kind it is functional. The procedure, abridged:
(§1)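 Agar dilution on Kellogg agar, 10⁶ colony forming units, incubated 20 h at 36 °C in 5% CO₂; MIC is the lowest concentration giving no visible growth.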

Another assay concerns Proteus mirabilis. The experiment in a line: Minimum inhibitory concentration against Proteus mirabilis delta 89. Type of assay: functional.
A further assay deals with Salmonella typhimurium. The experiment in a line: Minimum inhibitory concentration of compound against Salmonella Typhimurium delta 119. The settings on record: Salmonella enterica. In kind it is functional, Salmonella enterica subsp. enterica serovar Typhimurium.
In assay [3] the test system is Neisseria gonorrhoeae. The assay can be described thus: Minimum inhibitory concentration of compound against Neisseria gonorrhoeae W2. In kind it is functional. The procedure, abridged: as §1
Assay [4] deals with Escherichia coli. The assay can be described thus: Minimum inhibitory concentration of compound against Escherichia coli delta 120. Type of assay: functional.

Structures are written as SMILES. In brackets after ≈: the same amount, converted by molar mass.

`Cc1ccc(S(=O)(=O)N2N=Cc3sc(Br)cc3B2O)cc1`: the MIC turned out to be 25 mg/L (≈ 64.9 µM) in the assay with Klebsiella aerogenes; 1.56 mg/L (≈ 4.05 µM) with Klebsiella pneumoniae; 0.5 mg/L (≈ 1.3 µM) in the assay with Neisseria gonorrhoeae [2]; 1.56 mg/L (≈ 4.05 µM) in the assay on Proteus mirabilis; 3.12 mg/L (≈ 8.1 µM) in the assay on Salmonella typhimurium; 2 mg/L (≈ 5.19 µM) in the assay with Neisseria gonorrhoeae [3]. Inhibition of growth in the assay with Escherichia coli [4] (MIC) required 6.25 mg/L (≈ 16.2 µM). The compound further showed an ED50 in the assay on Escherichia coli [1] of around 15 mg/kg.
Turning to `Cc1ccc(S(=O)(=O)N2N=Cc3cc(C)sc3B2O)c(Cl)c1`, the MIC in the assay on Klebsiella aerogenes worked out at 50 mg/L (≈ 141 µM); in the assay with Klebsiella pneumoniae it was 3.12 mg/L (≈ 8.8 µM); in the assay on Neisseria gonorrhoeae [2], 1 mg/L (≈ 2.82 µM); against Proteus mirabilis, 1.56 mg/L (≈ 4.4 µM); with Salmonella typhimurium, 6.25 mg/L (≈ 17.6 µM); in the assay with Neisseria gonorrhoeae [3], 1 mg/L (≈ 2.82 µM). Also, it took 50 mg/L (≈ 141 µM) to inhibit growth against Escherichia coli [4] (MIC). Moreover, the median effective dose (ED50) in the assay on Escherichia coli [1] came out at 25 mg/kg.
With `O=S(=O)(c1cc(Cl)c(Cl)cc1Cl)N1N=Cc2oc(Br)cc2B1O`, the minimum inhibitory concentration (MIC) is above 50 mg/L in the assay on Klebsiella aerogenes; 50 mg/L (≈ 109 µM) in the assay on Klebsiella pneumoniae; 0.5 mg/L (≈ 1.09 µM) in the assay on Neisseria gonorrhoeae [2]; 6.25 mg/L (≈ 13.6 µM) in the assay on Proteus mirabilis; 50 mg/L (≈ 109 µM) in the assay with Salmonella typhimurium; 2 mg/L (≈ 4.36 µM) against Neisseria gonorrhoeae [3]. Moreover, in the assay with Escherichia coli [4], the MIC is above 50 mg/L. Besides, the 50% effective dose (ED50) in the assay with Escherichia coli [1] is above 300 mg/kg.
As for `Cc1ccc(S(=O)(=O)N2N=Cc3ccc(Br)cc3B2O)cc1`, the MIC with Klebsiella aerogenes was above 50 mg/L; with Klebsiella pneumoniae it was 6.25 mg/L (≈ 16.5 µM); with Neisseria gonorrhoeae [2], 2 mg/L (≈ 5.28 µM); against Proteus mirabilis it was 12.5 mg/L (≈ 33 µM); in the assay on Salmonella typhimurium it was 6.25 mg/L (≈ 16.5 µM); in the assay on Neisseria gonorrhoeae [3], 8 mg/L (≈ 21.1 µM). In the assay on Escherichia coli [4], this compound showed an MIC of 50 mg/L (≈ 132 µM). The ED50 with Escherichia coli [1] is around 30 mg/kg.
As to `Cc1ccc(S(=O)(=O)N2N=Cc3c(ccc4ccccc34)B2O)cc1`, the MIC against Klebsiella aerogenes was above 50 mg/L; in the assay with Klebsiella pneumoniae it was 25 mg/L (≈ 71.4 µM); in the assay with Neisseria gonorrhoeae [2], 2 mg/L (≈ 5.71 µM); against Proteus mirabilis it was 3.12 mg/L (≈ 8.91 µM); in the assay on Salmonella typhimurium it was above 50 mg/L; with Neisseria gonorrhoeae [3] it was 8 mg/L (≈ 22.8 µM). In the assay with Escherichia coli [4], this compound registered an MIC above 50 mg/L. For the same compound, the ED50 with Escherichia coli [1] is above 100 mg/kg.
With `Cc1ccc(S(=O)(=O)N2N=Cc3sc(Cl)cc3B2O)cc1`, the MIC in the assay with Klebsiella aerogenes came out at 50 mg/L (≈ 147 µM); against Klebsiella pneumoniae, 2.5 mg/L (≈ 7.34 µM); with Neisseria gonorrhoeae [2], 1 mg/L (≈ 2.94 µM); against Proteus mirabilis it was 1.56 mg/L (≈ 4.58 µM); with Salmonella typhimurium, 5 mg/L (≈ 14.7 µM); in the assay on Neisseria gonorrhoeae [3], 1 mg/L (≈ 2.94 µM). Further, in the assay with Escherichia coli [4], it took 25 mg/L (≈ 73.4 µM) to inhibit growth (MIC). In the assay with Escherichia coli [1], the ED50 was 28 mg/kg.
As to `Cc1ccc(S(=O)(=O)N2N=Cc3oc(C)cc3B2O)cc1`, the MIC against Klebsiella aerogenes stood at 25 mg/L (≈ 82.2 µM); against Klebsiella pneumoniae it was 1.56 mg/L (≈ 5.13 µM); in the assay on Neisseria gonorrhoeae [2], 1 mg/L (≈ 3.29 µM); with Proteus mirabilis, 3.12 mg/L (≈ 10.3 µM); against Salmonella typhimurium, 3.12 mg/L (≈ 10.3 µM); in the assay on Neisseria gonorrhoeae [3], 8 mg/L (≈ 26.3 µM). In addition, in the assay with Escherichia coli [4], 12.5 mg/L (≈ 41.1 µM) was the least that counted as inhibitory (MIC). In the assay on Escherichia coli [1], this compound had a 50% effective dose (ED50) of around 10 mg/kg.
`Cc1ccc(S(=O)(=O)N2N=Cc3oc(Br)cc3B2O)cc1`: the minimum inhibitory concentration (MIC) in the assay on Klebsiella aerogenes came to 25 mg/L (≈ 67.7 µM); in the assay on Klebsiella pneumoniae it was 3.12 mg/L (≈ 8.46 µM); with Neisseria gonorrhoeae [2], 2 mg/L (≈ 5.42 µM); in the assay on Proteus mirabilis, 3.12 mg/L (≈ 8.46 µM); in the assay on Salmonella typhimurium, 3.12 mg/L (≈ 8.46 µM); in the assay on Neisseria gonorrhoeae [3], 8 mg/L (≈ 21.7 µM). Moreover, in the assay on Escherichia coli [4], the MIC is 12.5 mg/L (≈ 33.9 µM). In the assay with Escherichia coli [1], this compound returned a median effective dose (ED50) of around 30 mg/kg.
With `CS(=O)(=O)N1N=Cc2sccc2B1O`, the MIC with Klebsiella aerogenes is above 50 mg/L; in the assay with Klebsiella pneumoniae, above 50 mg/L; in the assay with Neisseria gonorrhoeae [2], above 8 mg/L; in the assay on Proteus mirabilis it was above 50 mg/L; against Salmonella typhimurium, above 50 mg/L; against Neisseria gonorrhoeae [3], above 8 mg/L. In addition, in the assay with Escherichia coli [4], the minimum inhibitory concentration (MIC) is above 50 mg/L. The median effective dose (ED50) in the assay on Escherichia coli [1] is 113 mg/kg.
For the compound `Cc1cc2c(s1)C=NN(S(=O)(=O)c1ccccc1C)B2O`, the minimum inhibitory concentration (MIC) turned out to be 50 mg/L (≈ 156 µM) against Klebsiella aerogenes; 0.78 mg/L (≈ 2.44 µM) against Klebsiella pneumoniae; 0.5 mg/L (≈ 1.56 µM) in the assay with Neisseria gonorrhoeae [2]; 1.56 mg/L (≈ 4.87 µM) against Proteus mirabilis; 6.25 mg/L (≈ 19.5 µM) in the assay on Salmonella typhimurium; 0.5 mg/L (≈ 1.56 µM) against Neisseria gonorrhoeae [3]. In addition, the MIC in the assay on Escherichia coli [4] came to 25 mg/L (≈ 78.1 µM). In the assay with Escherichia coli [1], this compound displayed an ED50 of 50 mg/kg.
Turning to `Cc1ccc(S(=O)(=O)N2N=Cc3cc(F)ccc3B2O)cc1`, the MIC in the assay with Klebsiella aerogenes was above 50 mg/L; in the assay with Klebsiella pneumoniae, 6.25 mg/L (≈ 19.6 µM); in the assay on Neisseria gonorrhoeae [2], 2 mg/L (≈ 6.29 µM); with Proteus mirabilis, 6.25 mg/L (≈ 19.6 µM); in the assay on Salmonella typhimurium, 6.25 mg/L (≈ 19.6 µM); in the assay with Neisseria gonorrhoeae [3], 8 mg/L (≈ 25.1 µM). In addition, the MIC against Escherichia coli [4] was 25 mg/L (≈ 78.6 µM). The compound further gave an ED50 with Escherichia coli [1] of around 25 mg/kg.
Take `Cc1ccc(S(=O)(=O)N2N=Cc3cc(Br)ccc3B2O)cc1`: the MIC in the assay with Klebsiella aerogenes was above 50 mg/L; against Klebsiella pneumoniae, 6.25 mg/L (≈ 16.5 µM); against Neisseria gonorrhoeae [2], 1 mg/L (≈ 2.64 µM); against Proteus mirabilis it was 1.56 mg/L (≈ 4.12 µM); in the assay with Salmonella typhimurium, 6.25 mg/L (≈ 16.5 µM); against Neisseria gonorrhoeae [3], 2 mg/L (≈ 5.28 µM). In the assay on Escherichia coli [4], this compound came in with an MIC of 25 mg/L (≈ 66 µM). The ED50 in the assay with Escherichia coli [1] was around 40 mg/kg.
For `CC(=O)Nc1ccc(S(=O)(=O)N2N=Cc3sc(Br)cc3B2O)c(Cl)c1`, the MIC in the assay on Klebsiella aerogenes was 25 mg/L (≈ 54 µM); in the assay on Klebsiella pneumoniae, 3.12 mg/L (≈ 6.75 µM); against Neisseria gonorrhoeae [2], 1 mg/L (≈ 2.16 µM); with Proteus mirabilis it was 6.25 mg/L (≈ 13.5 µM); with Salmonella typhimurium it was 3.12 mg/L (≈ 6.75 µM); in the assay on Neisseria gonorrhoeae [3], 1 mg/L (≈ 2.16 µM). Besides, the minimum inhibitory concentration (MIC) against Escherichia coli [4] worked out at 50 mg/L (≈ 108 µM). Further, the ED50 in the assay with Escherichia coli [1] turned out to be 208 mg/kg.
